How the values were obtained:
[1] = Selectivity index, ratio of CC50 for BHK cells to IC50 for Dengue virus 2 infected in BHK-D2RepT cells; type: functional
Method in brief: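 Selectivity index = CC50 / IC50. CC50 is from the 48 h MTT assay in nontransfected BHK cells; IC50 is from the 48 h luciferase read in BHK-D2RepT replicon cells, 96-well format.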

[2] = Cytotoxicity against BHK cells incubated for 48 hrs by MTT assay; type: cell-based, Mesocricetus auratus; details: hamster
Method in brief: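 Nontransfected BHK cells, about 5×10⁴ per well, were treated the next day with various compound concentrations for 48 h. Viability was measured by MTT. CC50 is the concentration giving 50% of control cell number; mean of three independent experiments.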

dengue virus type 2 [3] = assay: Antiviral activity against Dengue virus 2 infected in BHK-D2RepT cells assessed as reduction in viral replication incubated for 48 hrs by luciferase reporter replicon-based assay; type: functional, organism-based
Method in brief: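 Cells used were BHK-D2RepT: BHK carrying a DENV-2 (New Guinea C) firefly-luciferase replicon, maintained in DMEM/10% FBS/200 μg/mL G418. Seeded at 5×10⁴ cells/well for 24 h, then exposed to compound for 48 h (DMSO <0.2%). Medium was replaced before the Bright-Glo luciferase read. Triplicate wells with six control wells. IC50 is the concentration giving 50% of control luciferase signal; mean of three independent experiments.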

[4] = (§1) Inhibition of Dengue virus 2 NS2B-NS3 protease preincubated for 15 mins before Dabcyl- Lys-Gln-Arg-Arg-Gly-Arg-Ile-Glu-Edans substrate addition by fluorimetric assay; design: species or system dengue virus type 2
dengue virus type 2 [5] = assay: Inhibition of Dengue virus 2 NS2B-NS3 protease at 100 uM preincubated for 15 mins before Dabcyl- Lys-Gln-Arg-Arg-Gly-Arg-Ile-Glu-Edans substrate addition by fluorimetric assay
dengue virus type 2 [6] = assay: as §1
dengue virus type 2 [7] = assay: Inhibition of Dengue virus 2 NS2B-NS3 protease at 50 uM preincubated for 15 mins before substrate addition
dengue virus type 2 [8] = assay: Inhibition of Dengue virus 2 NS2B-NS3 protease at 25 uM preincubated for 15 mins before substrate addition
dengue virus type 2 [9] = assay: Inhibition of Dengue virus 2 NS2B-NS3 protease at 12.5 uM preincubated for 15 mins before substrate addition

Row | IC50 [4] [µM] | inhibition (dengue virus type 2 [5]) [%] | SMILES | further results
1 | 19.8 |  | O=C(N/N=C\Cc1ccccc1)c1cc(/C=N/Nc2cccc(C(F)(F)F)c2)nc2ccccc12 | Ratio CC50/IC50 [1]: 0.2; CC50 at 48 h [2]: 16.4 µM; IC50 (dengue virus type 2 [3]): 73.4 µM
2 | > 100 | 31.9 | Oc1c(/C=N/Nc2nc3ccccc3[nH]2)cccc1/C=N/Nc1nc2ccccc2[nH]1 | 
3 | > 100 | 24.4 | CCOC(=O)c1cc(/C=N\NC(N)=S)c(O)c(/C=N\NC(N)=S)c1 | 
4 | 29.5 |  | CCOC(=O)c1cc(/C=N/Nc2nc3ccccc3[nH]2)cc(/C=N/Nc2nc3ccccc3[nH]2)c1 | 
5 | 35.3 |  | O=C(O)c1cccc(N/N=C/c2cc(C(=O)NCCCCc3ccccc3)c3ccccc3n2)c1 | Ratio CC50/IC50 [1]: 4.5; CC50 at 48 h [2]: 49.7 µM; IC50 (dengue virus type 2 [3]): 11 µM
6 | > 100 | 44.1 | CCOC(=O)c1cc(/C=N/NC(=O)Nc2ccccc2)c(O)c(/C=N/NC(=O)Nc2ccccc2)c1 | 
7 | 48.6 |  | CCOC(=O)c1cc(C)c(O)c(/C=N/Nc2nc3ccccc3[nH]2)c1 | 
8 | > 100 | 35.4 | CCOC(=O)c1cc(/C=N/NC(=O)c2ccc3c(c2)OCO3)c(O)c(/C=N/NC(=O)c2ccc3c(c2)OCO3)c1 | 
9 | > 100 | 29.4 | NS(=O)(=O)c1ccc(N/N=C/c2cc(C(=O)NCCCCc3ccccc3)c3ccccc3n2)cc1 | 
10 | 29 |  | O=C(N/N=C/CCc1ccccc1)c1cc(/C=N/Nc2cccc(Cl)c2)nc2ccccc12 | 
11 |  |  | COc1c(C)c2c(c(O)c1C/C=C(\C)CCC(=O)O)C(=O)OC2 [MYCOPHENOLIC ACID] | Ratio CC50/IC50 [1]: 2.7; CC50 at 48 h [2]: 1.9 µM; IC50 (dengue virus type 2 [3]): 0.7 µM
12 | > 100 | 24.2 | O=C(NCCCc1ccccc1)c1cc(/C=N/Nc2cccc(Br)c2)nc2ccccc12 | 
13 | > 100 | 20.9 | O=C(N/N=C\CCc1ccccc1)c1cc(/C=N/Nc2cccc(C(F)(F)F)c2)nc2ccccc12 | 
14 | > 100 | 32.1 | O=C(NCCCc1ccccc1)c1cc(/C=N/Nc2cccc(Cl)c2)nc2ccccc12 | 
15 | > 100 | 20.6 | NS(=O)(=O)c1ccc(N/N=C/c2cc(C(=O)NCCCc3ccccc3)c3ccccc3n2)cc1 | 
16 | > 100 | 30.6 | O=C(NCCCCc1ccccc1)c1cc(/C=N/Nc2cccc(Br)c2)nc2ccccc12 | 
17 | 41.2 |  | O=C(O)c1cccc(N/N=C/c2cc(C(=O)NCCCc3ccccc3)c3ccccc3n2)c1 | Ratio CC50/IC50 [1]: 2.1; CC50 at 48 h [2]: 64.3 µM; IC50 (dengue virus type 2 [3]): 30.9 µM
18 | 19.9 |  | O=C(N/N=C\CCc1ccccc1)c1cc(/C=N/Nc2cccc(Br)c2)nc2ccccc12 | 

Row | IC50 [4] [µM] | inhibition (dengue virus type 2 [5]) [%] | SMILES | further results
19 | 28.1 |  | O=C(N/N=C\Cc1ccccc1)c1cc(/C=N/Nc2cccc(Cl)c2)nc2ccccc12 | Ratio CC50/IC50 [1]: 0.3; CC50 at 48 h [2]: 19.7 µM; IC50 (dengue virus type 2 [3]): 61.3 µM
20 | 39.5 |  | CCOC(=O)c1cc(/C=N/Nc2ccc(C(C)C)cc2)c(O)c(/C=N/Nc2ccc(C(C)C)cc2)c1 | Ratio CC50/IC50 [1]: 3.7; CC50 at 48 h [2]: 29.7 µM; IC50 (dengue virus type 2 [3]): 8 µM
21 | 220 |  | COc1ccc(-c2csc(N3N=C(c4ccc([N+](=O)[O-])cc4)/C(=N\Nc4ccc(C(N)=O)cc4)C3=O)n2)cc1 | 
22 | > 100 | 31.1 | NS(=O)(=O)c1ccc(N/N=C/c2cc(C(=O)N/N=C\Cc3ccccc3)c3ccccc3n2)cc1 | 
23 | 9.45 |  | O=C(N/N=C\Cc1ccccc1)c1cc(/C=N/Nc2cccc(Br)c2)nc2ccccc12 | Ratio CC50/IC50 [1]: >4.1; CC50 at 48 h [2]: > 100 µM; IC50 (dengue virus type 2 [3]): 24.7 µM
24 |  |  | COc1cc(/C=C/C(=O)CC(=O)/C=C/c2ccc(O)c(OC)c2)ccc1O [CURCUMIN] | Ratio CC50/IC50 [1]: 3.5; CC50 at 48 h [2]: 14.8 µM; IC50 (dengue virus type 2 [3]): 4.2 µM
25 | 22 |  | O=C(N/N=C\C=C\c1ccccc1)c1cc(/C=N/Nc2cccc([N+](=O)[O-])c2)nc2ccccc12 | Ratio CC50/IC50 [1]: 0.3; CC50 at 48 h [2]: 25 µM; IC50 (dengue virus type 2 [3]): 74.9 µM
26 | 7.46 |  | NS(=O)(=O)c1ccc(N/N=C/c2cc(C(=O)N/N=C\C=C\c3ccccc3)c3ccccc3n2)cc1 | inhibition (dengue virus type 2 [6]): Dose-dependent effect; inhibition (dengue virus type 2 [7]): 63.3%; inhibition (dengue virus type 2 [8]): 37.1%; inhibition (dengue virus type 2 [9]): 21.4%
27 | 36 |  | NS(=O)(=O)c1ccc(N/N=C/c2cc(C(=O)N/N=C\CCc3ccccc3)c3ccccc3n2)cc1 | 
28 | > 100 | 28 | CCOC(=O)c1cc(/C=N/N2C(=O)c3ccccc3C2=O)c(O)c(/C=N/N2C(=O)c3ccccc3C2=O)c1 | 
29 | > 100 | 27.4 | O=C(N/N=C\C=C\c1ccccc1)c1cc(/C=N/Nc2cccc(C(F)(F)F)c2)nc2ccccc12 | 
30 | 242 |  | O=C(CCCC(=O)/C(=C\c1ccc2c(c1)OCO2)CC(=O)c1ccccc1)OCCCl | 
31 | 14.6 |  | CCOC(=O)c1cc(/C=N/Nc2ccc([N+](=O)[O-])cc2)c(O)c(/C=N/Nc2ccc([N+](=O)[O-])cc2)c1 | 
32 | 7.83 |  | NS(=O)(=O)c1ccc(N/N=C/c2cc(C(=O)N/N=C/c3cccc(O)c3)c3ccccc3n2)cc1 | 
33 | 13.1 |  | CCOC(=O)c1cc(/C=N/Nc2nc3ccccc3[nH]2)c(O)c(/C=N/Nc2nc3ccccc3[nH]2)c1 | Ratio CC50/IC50 [1]: 0.4; CC50 at 48 h [2]: 12.6 µM; IC50 (dengue virus type 2 [3]): 35.9 µM; inhibition (dengue virus type 2 [6]): Dose-dependent effect
34 | > 100 | 28.2 | CCNC(=S)N/N=C\c1cc(C(=O)OCC)cc(/C=N\NC(=S)NCC)c1O | 
35 | 14.3 |  | O=C(N/N=C\C=C\c1ccccc1)c1cc(/C=N/Nc2cccc(Cl)c2)nc2ccccc12 | 
